Residues, ends and D or L forms follow the SMILES beside them.
Key:
[1] = Rate constant for the compound at a substrate concentration of 262 uM was determined; No cleavage; type: ADME
How it was run: (§1)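 Substrate incubated at 37 °C with Proteinase K in 30 mM Tris–HCl, 1 mM CaCl2, pH 8.0. Aliquots were taken at several times, snap-frozen in liquid nitrogen and held at -20 °C. Thawed samples went straight onto C-18 RP-HPLC, eluted with water then a gradient to 70% CH3CN. Substrate and cleavage products were tracked by UV at 210 nm against retention times.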

[2] = tested on: Proteinase K (Tritirachium album); experiment: Amount of proteinase K required to release folin positive amino acids at a substrate concentration of 304 uM
[3] = Rate constant for the compound at a substrate concentration of 304 uM was determined; type: ADME; how it was run: as §1
[4] = Relativity constant at a substrate concentration of 304 uM
[5] = Half-life period at a substrate concentration of 304 uM was determined; type: ADME; how it was run: as §1
[6] = Relativity constant at a substrate concentration of 304 uM; type: ADME; how it was run: as §1
[7] = Rate constant for the compound at a substrate concentration of 218 uM was determined; type: ADME; how it was run: as §1
[8] = Half-life period at a substrate concentration of 218 uM was determined; type: ADME; how it was run: as §1
[9] = Relativity constant at a substrate concentration of 218 uM; type: ADME; how it was run: as §1

Compound	K obs [1]	Activity [2] [mAU ml-1]	K obs [3] [h⁻¹]	Krel [4]	half-life at 304 µM [5] [min]	Krel [6]	K obs [7] [h⁻¹]	half-life at 218 µM [8] [min]	Krel [9]
N=[S+]([O-])(CC(=O)N[C@@H](Cc1ccccc1)C(=O)O)c1ccccc1 (some centres undefined)	No cleavage	300	–	–	–	–	–	–	–
N[C@@H](Cc1ccccc1)C(=O)N=[S+]([O-])(CC(=O)N[C@@H](Cc1ccccc1)C(=O)O)c1ccccc1 (some centres undefined)	–	3	3.75	1	11.1	–	–	–	–
N[C@H](Cc1ccccc1)C(=O)N=[S+]([O-])(CC(=O)N[C@H](Cc1ccccc1)C(=O)O)c1ccccc1 (some centres undefined)	–	30	2.72	–	15.3	0.73	–	–	–
N[C@@H](Cc1ccccc1)C(=O)N[C@@H](Cc1ccccc1)C(=O)N[C@@H](Cc1ccccc1)C(=O)O (H-Phe-Phe-Phe-OH)	–	1.5	–	–	–	–	1.11	37.5	0.59

From ChEMBL document CHEMBL1146626, “The stability of pseudopeptides bearing sulfoximines as chiral backbone modifying element towards proteinase K” (Bioorg Med Chem Lett, 2003)
